Data on 18 compounds can be found in ChEMBL document CHEMBL4000211, “Discovery of novel polycyclic spiro-fused carbocyclicoxindole-based anticancer agents” (Eur J Med Chem, 2017).

Test [1] relates to A2780S. Description: Antiproliferative activity against human A2780S cells at 30 uM after 48 hrs by MTT assay relative to control. The class given is functional. In short, it runs like this: (§1)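 Cells seeded at 3×10³/well and grown 24 h, then exposed 48 h to six final concentrations, twofold steps down from 30. MTT (5 mg/mL) was added for 2–4 h at 37 °C. Supernatant was removed, formazan dissolved in DMSO, and OD read at 570 nm. Results are given as IC50, or as percent inhibition where IC50 exceeds the top concentration. At least three runs.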
(In general: Tetrazolium dyes change colour on reduction, which living cells bring about.)

In another test the test system is MCF7. Description: Antiproliferative activity against human MCF7 cells after 48 hrs by MTT assay. The class given is functional, cell-based. The settings on record: MCF7, 48 h. A digest of the protocol:
as §1

The test system of another test is A549. Description: Antiproliferative activity against human A549 cells after 48 hrs by MTT assay. The class given is functional, cell-based. The settings on record: A549, 48 h. A digest of the protocol: as §1
The test system of another test is BGC-823. The test is described as follows: Antiproliferative activity against human BGC823 cells after 48 hrs by MTT assay. It is filed as functional, cell-based. The settings on record: BGC-823, 48 h. In short, it runs like this: as §1
For a further test, the system named is NCI-H1299. Description: Antiproliferative activity against human NCI-H1299 cells after 48 hrs by MTT assay. It is filed as functional, cell-based. The settings on record: NCI-H1299, 48 h. In short, it runs like this: as §1
The test system of the next test is HCT-116. Description: Antiproliferative activity against human HCT116 cells after 48 hrs by MTT assay. It is filed as functional, cell-based. Conditions: HCT-116, 48 h. A digest of the protocol:
as §1

The test system of the next test is A2780/Taxol. Description: Antiproliferative activity against human A2780T cells at 30 uM after 48 hrs by MTT assay relative to control. It is filed as functional. A digest of the protocol:
as §1

The next test relates to NCI-H1975. Description: Antiproliferative activity against human NCI-H1975 cells after 48 hrs by MTT assay. Conditions: NCI-H1975, 48 h. The class given is functional, cell-based. A digest of the protocol:
as §1

The next test deals with CT26. The test is described as follows: Antiproliferative activity against mouse CT26 cells after 48 hrs by MTT assay. The class given is functional, cell-based. The settings on record: CT26, 48 h. A digest of the protocol: as §1
Test [2] has as its system A2780S. Description: Antiproliferative activity against human A2780S cells after 48 hrs by MTT assay. The class given is functional, cell-based. A digest of the protocol: as §1

One may read the inhibition as the relative decrease from the control value, in per cent. Low values mean a weak effect, high ones a strong effect. One may read the IC50 as the concentration needed to halve the response being measured.

Molecules are shown by their SMILES.

With `CC[C@@H]1C(C=O)=C[C@H]2[C@@H](c3ccccc3O[C@@H]2CC)[C@@]12C(=O)Nc1ccccc12`, the inhibition at 30 µM in the test with A2780S [1] was 34.1%; with A2780/Taxol, 9%. In addition, the IC50 with MCF7, with A549, with BGC-823, in the test with NCI-H1299, in the test on HCT-116 and with NCI-H1975 was greater than 30 µM in each case. The same compound displayed an IC50 with CT26 greater than 30 µM.

On to `Cc1ccc2c(c1)[C@]1(C(=O)N2)[C@H](C)C(C=O)=C[C@H]2[C@H]1c1ccccc1O[C@@H]2C`, for which the figures for the inhibition at 30 µM in the test with A2780S [1] and in the test on A2780/Taxol were 12.8% and 7.1%, respectively. The IC50 with MCF7, with A549, with BGC-823, in the test with NCI-H1299, in the test with HCT-116 and with NCI-H1975 was greater than 30 µM each time. Besides, the half-maximal inhibitory concentration (IC50) in the test with CT26 is greater than 30 µM.

With `Cc1ccc2c(c1)[C@@H]1[C@H](C=C(C=O)[C@@H](C)[C@]13C(=O)Nc1ccccc13)[C@@H](C)O2`, the inhibition at 30 µM in the test on A2780S [1] amounted to 28.2%; with A2780/Taxol, 10.4%. Also, the IC50 in the test on MCF7, in the test on A549, in the test with BGC-823, in the test on NCI-H1299, in the test on HCT-116 and with NCI-H1975 was greater than 30 µM each time. The compound further had an IC50 with CT26 greater than 30 µM.

Turning to `O=CC1=C[C@@H]2COc3ccccc3[C@H]2C2(C1)C(=O)Nc1ccccc12` (some centres not stated), the IC50 with MCF7 was greater than 30 µM; with A549 it was greater than 30 µM; with BGC-823, greater than 30 µM; in the test on NCI-H1299, greater than 30 µM; with HCT-116, 25.8 µM; in the test with NCI-H1975, greater than 30 µM. Also, the IC50 with CT26 is 27.1 µM; in the test with A2780S [2] it was 21.6 µM. In the test with A2780/Taxol, this compound registered an inhibition at 30 µM of 25%.

For `CCC[C@@H]1C(C=O)=C[C@H]2[C@@H](c3ccccc3O[C@@H]2CCC)[C@@]12C(=O)Nc1ccccc12`, the IC50 in the test with MCF7, in the test with A549, in the test with BGC-823, with NCI-H1299, in the test on HCT-116 and in the test on NCI-H1975 was greater than 30 µM in each case. Besides, the results for the IC50 in the test with CT26 and in the test on A2780S [2] were greater than 30 µM and 25.7 µM, respectively. In the test on A2780/Taxol, this compound had an inhibition at 30 µM of 33.1%.

As to `C[C@@H]1C(C=O)=C[C@H]2[C@@H](c3ccccc3O[C@@H]2C)[C@@]12C(=O)N(c1ccccc1)c1ccccc12`, the IC50 in the test with MCF7 is greater than 30 µM; with A549, greater than 30 µM; in the test with BGC-823 it was 25.7 µM; in the test on NCI-H1299, 30 µM; with HCT-116 it was greater than 30 µM; in the test with NCI-H1975 it was greater than 30 µM. Moreover, the 50% inhibitory concentration (IC50) in the test on CT26 was greater than 30 µM; in the test on A2780S [2], 18.9 µM. In the test on A2780/Taxol, this compound gave an inhibition at 30 µM of 40.6%.

As for `C[C@@H]1C(C=O)=C[C@H]2[C@@H](c3cc(Cl)ccc3O[C@@H]2C)[C@@]12C(=O)Nc1ccccc12`, the inhibition at 30 µM was determined as 16.5% in the test with A2780S [1] and 5.8% with A2780/Taxol. Also, the 50% inhibitory concentration (IC50) with MCF7, with A549, with BGC-823, with NCI-H1299, in the test with HCT-116 and in the test with NCI-H1975 was greater than 30 µM throughout. Further, the IC50 in the test on CT26 was greater than 30 µM.

Take `C[C@@H]1C(C=O)=C[C@H]2[C@@H](c3ccccc3O[C@@H]2C)[C@@]12C(=O)N(C)c1ccccc12`: the inhibition at 30 µM in the test with A2780S [1] is 26.3%; in the test with A2780/Taxol, 4.5%. The IC50 in the test on MCF7, with A549, in the test on BGC-823, in the test on NCI-H1299, with HCT-116 and in the test with NCI-H1975 was greater than 30 µM throughout. The same compound returned an IC50 in the test with CT26 greater than 30 µM.

Turning to `C[C@@H]1C(C=O)=C[C@H]2[C@@H](c3cc(F)ccc3O[C@@H]2C)[C@@]12C(=O)Nc1ccccc12`, the inhibition at 30 µM with A2780S [1] was determined as 22.7%; in the test with A2780/Taxol, 2.6%. Also, the IC50 in the test on MCF7, in the test with A549, in the test with BGC-823, in the test with NCI-H1299, in the test with HCT-116 and in the test on NCI-H1975 was greater than 30 µM throughout. Also, in the test with CT26, the IC50 is greater than 30 µM.

As for `C[C@@H]1C(C=O)=C[C@H]2[C@@H](c3ccccc3O[C@@H]2C)[C@@]12C(=O)Nc1ccccc12`, the inhibition at 30 µM is 23.5% in the test on A2780S [1] and 17.3% in the test on A2780/Taxol. Besides, the IC50 in the test with MCF7, in the test on A549, with BGC-823, in the test with NCI-H1299, with HCT-116 and with NCI-H1975 was greater than 30 µM throughout. In the test with CT26, this compound came in with an IC50 greater than 30 µM.

Consider `C[C@@H]1C(C=O)=C[C@H]2[C@@H](c3cc(Br)ccc3O[C@@H]2C)[C@@]12C(=O)Nc1ccccc12`, for which the inhibition at 30 µM with A2780S [1] stood at 35.9%; in the test on A2780/Taxol it was 2.3%. The IC50 in the test on MCF7, with A549, in the test on BGC-823, in the test on NCI-H1299, with HCT-116 and in the test with NCI-H1975 was greater than 30 µM in each case. In the test on CT26, the IC50 was greater than 30 µM.

With `COc1ccc2c(c1)O[C@H](C)[C@H]1C=C(C=O)[C@@H](C)[C@]3(C(=O)Nc4ccccc43)[C@H]21`, the inhibition at 30 µM worked out at 9.3% with A2780S [1] and 3.9% in the test on A2780/Taxol. For the same compound, the IC50 with MCF7, with A549, in the test on BGC-823, in the test on NCI-H1299, with HCT-116 and in the test with NCI-H1975 was greater than 30 µM in each case. In the test with CT26, this compound came in with an IC50 greater than 30 µM.

For the compound `C[C@@H]1C(C=O)=C[C@H]2[C@@H](c3ccccc3O[C@@H]2C)[C@@]12C(=O)Nc1cc(Cl)ccc12`, the IC50 with MCF7, in the test with A549, in the test on BGC-823, in the test with NCI-H1299, with HCT-116 and in the test on NCI-H1975 was greater than 30 µM in each case. The IC50 with CT26 was greater than 30 µM; in the test on A2780S [2] it was 19.7 µM. In the test with A2780/Taxol, this compound came in with an inhibition at 30 µM of 13.1%.

For the compound `C[C@@H]1C(C=O)=C[C@H]2[C@@H](c3ccccc3O[C@@H]2C)[C@@]12C(=O)Nc1ccc(F)cc12`, the figures for the inhibition at 30 µM in the test with A2780S [1] and in the test with A2780/Taxol were 14.5% and 4.4%, respectively. For the same compound, the IC50 in the test with MCF7, with A549, with BGC-823, with NCI-H1299, in the test with HCT-116 and in the test on NCI-H1975 was greater than 30 µM throughout. Moreover, the IC50 in the test with CT26 is greater than 30 µM.

Take `C[C@@H]1C(C=O)=C[C@H]2[C@@H](c3cc([N+](=O)[O-])ccc3O[C@@H]2C)[C@@]12C(=O)Nc1ccccc12`: the inhibition at 30 µM with A2780S [1] is 25.2%; with A2780/Taxol, 0.2%. Further, the IC50 in the test on MCF7, in the test with A549, in the test with BGC-823, with NCI-H1299, in the test with HCT-116 and with NCI-H1975 was greater than 30 µM throughout. This compound gave an IC50 in the test with CT26 greater than 30 µM.

Take `C[C@@H]1C(C=O)=C[C@H]2[C@@H](c3cccc(F)c3O[C@@H]2C)[C@@]12C(=O)Nc1ccccc12`: the inhibition at 30 µM with A2780S [1] was 22.2%; with A2780/Taxol, 5.7%. For the same compound, the IC50 in the test with MCF7, in the test with A549, in the test with BGC-823, in the test with NCI-H1299, in the test on HCT-116 and in the test on NCI-H1975 was greater than 30 µM in each case. In the test on CT26, this compound showed an IC50 greater than 30 µM.

Consider `C[C@@H]1C(C=O)=C[C@H]2[C@@H](c3ccccc3OC2(C)C)[C@@]12C(=O)Nc1ccccc12`, for which the inhibition at 30 µM in the test on A2780S [1] is 14.4%; with A2780/Taxol it was 3.8%. Besides, the IC50 with MCF7, with A549, with BGC-823, with NCI-H1299, with HCT-116 and in the test with NCI-H1975 was greater than 30 µM throughout. Also, the IC50 in the test on CT26 is greater than 30 µM.

On to `C[C@@H]1C(C=O)=C[C@H]2[C@@H](c3ccccc3N[C@@H]2C)[C@@]12C(=O)Nc1ccccc12`, for which the inhibition at 30 µM was 47.2% in the test on A2780S [1] and 15.2% in the test with A2780/Taxol. Moreover, the IC50 with MCF7, with A549, in the test on BGC-823, in the test on NCI-H1299, in the test on HCT-116 and in the test with NCI-H1975 was greater than 30 µM each time. Moreover, in the test with CT26, the IC50 was greater than 30 µM.
